In test [1] the test system is Hepatoblastoma cell line. The test is described as follows: (§1) Effective concentration against Hepatitis B virus in human hepatoblastoma cell line. Type of test: functional. Put shortly:
(§2)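 Confluent cultures of the human hepatoblastoma line 2.2.15, which chronically produces HBV, were used to measure inhibition of HBV replication. Cells got nine consecutive daily doses of agent, with the medium removed each day.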

Test [2] in a line: Selectivity index was evaluated [Selectivity = (CC50 / EC50) against Hepatitis B virus in human hepatoblastoma cell line]. The test is classed as functional.
The test system of test [3] is Hepatoblastoma cell line. Described as §1. Type of test: functional, cell-based. Put shortly:
as §2

For test [4], the system named is Hepatoblastoma cell line. Kind of test: Cytotoxic concentration against Hepatitis B virus in human hepatoblastoma cell line. The test is classed as functional.

Where only a bound is given, the exact number is not on record here.

In turn, `Nc1ncnc2c1ncn2[C@H]1C=C[C@H](O)[C@@H]1O` came in with a concentration for an effect of 90% (EC90) in test [1] of 1.4 µM. The molecule further had an SI in test [2] of 232. This molecule also displayed a half-maximal effective concentration (EC50) in test [3] of 0.145 µM. Also, the CC50 in test [4] is 325 µM.
The molecule `Nc1ccn([C@@H]2CS[C@H](CO)O2)c(=O)n1` [LAMIVUDINE] gave a 90% effect concentration (EC90) in test [1] of 0.209 µM. Further, the SI in test [2] stood at 9014. Besides, in test [3], a half-maximal effect (EC50) was put at 0.07 µM. Further, the midpoint of cytotoxicity in test [4], the CC50, lay at 1880 µM.
The like results for `Nc1ncnc2c1ncn2[C@@H]1C[C@H](O)[C@@H](O)[C@H]1O` [NORARISTEROMYCIN] were, in that order, 9.6 µM, 46, 1.4 µM and 446 µM.
Take `Nc1ncnc2c1ncn2[C@@H]1CC[C@@H](O)[C@H]1O`: in test [1], it took 0.978 µM to reach the 90% level (EC90). In test [2], this molecule showed an SI of 95. The molecule further displayed a 50% effective concentration (EC50) in test [3] of 0.12 µM. The midpoint of cytotoxicity in test [4], the CC50, lay at 93 µM.
In test [1], `Nc1ncnc2c1ncn2[C@H]1C[C@@H](O)[C@H](O)[C@@H]1O` came in with an EC90 of over 10 µM. The molecule also came in with a concentration giving a half-maximal response (EC50) in test [3] of over 10 µM. Moreover, in test [4], half-maximal cytotoxicity (CC50) was put at 1880 µM.
Regarding `COC1CC(n2cnc3c(N)ncnc32)C(O)C1O` (configuration not stated), the EC90 in test [1] is over 10 µM. For the same molecule, the EC50 in test [3] is over 10 µM. In addition, in test [4], the CC50 was over 1000 µM.

(Values after ChEMBL document CHEMBL1131385, “Does the anti-hepatitis B virus activity of (+)-5'-noraristeromycin exist in its 4'-epimer and 4'-deoxygenated derivatives?” (J Med Chem, 1998).)
